Source: PubChem BioAssay (The Scripps Research Institute Molecular Screening Center)
A selection: hits, their analogues and other compounds. The true share with any hit is near 1.9%.
HCV core dimer: HCV core protein dimerization inhibition. 300,000 tested, 0.33% active. TR-FRET GST/Flag-core106 dimerization, 1536-well. inhibition, % at 5 µM;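 active = inhibition above the mean of all tested compounds plus 3 SD, set per screening campaign, cut at about 45% in these data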
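System: GST/Flag-tagged HCV core106 proteins. Incubation: compound-protein-antibody incubation 4 h at 22.5 °C. Technique: HTRF with 340 nm excitation, 617/671 nm emission. Medium: KF-containing HEPES buffer, pH 7.45, DTT, CHAPS, BSA. Read-out: inhibition (%) from 671 over 617 nm ratio. Also added: Eu(K)-anti-GST 90 ng/mL plus XL665-anti-Flag 1 µg/mL.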
NS3 helicase inh: HCV NS3 helicase inhibition; 290,000 tested, 0.56% active; inhibition, % at 10.9 µM; NS3 helicase DNA unwinding, Cy5 molecular beacon fluorescence; AID 1800;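 active = inhibition above the mean of all tested compounds plus 3 SD, set per campaign, cut at about 35% in these data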;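 note: 0% = DMSO wells and 100% = thioflavine S control wells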
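Test system: hepatitis C virus NS3 helicase domain fragment enzyme. Also added: annealed dual-labelled DNA beacon duplex, ATP-started. Timing: 60 min unwinding reaction at 25 °C after ATP addition. Technique: Cy5 fluorescence. Measure: % inhibition of unwinding.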
ZTA DNA inh: blocks Epstein-Barr virus ZTA, an EBNA-1 counter-screen; P03206; ZTA-DNA binding, fluorescence polarization; inhibition, % at 11 µM; 320,000 tested, 0.15% active; AID 2234; in the data active = inhibition above about 33%
Target sequence (P03206 whole entry, looked up): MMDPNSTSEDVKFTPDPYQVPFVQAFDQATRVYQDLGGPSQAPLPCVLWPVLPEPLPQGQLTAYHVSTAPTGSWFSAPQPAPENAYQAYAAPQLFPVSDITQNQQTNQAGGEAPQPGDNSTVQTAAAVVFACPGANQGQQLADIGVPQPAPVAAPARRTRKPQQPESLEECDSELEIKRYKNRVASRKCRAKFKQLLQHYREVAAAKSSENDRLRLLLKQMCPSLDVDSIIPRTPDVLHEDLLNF
EBNA-1 inhibitor: blocks EBNA-1 binding to DNA; EBNA-1 DNA binding, fluorescence polarization; inhibition, % at 14.8 µM; 300,000 tested, 0.34% active; in the data active = inhibition above about 28%
PP1 counter: counter-screen for PP5 inhibitors: inhibitors of human PP1-alpha; purified PP1alpha, OMFP fluorescence; inhibition, % at 6.7 µM; 320,000 tested, 0.9% active; AID 2235;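 active = inhibition above the mean inhibition of all tested compounds plus 3 SD, computed separately for each screening campaign, cut at about 15% in these data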
Target sequence (P62136 whole entry, looked up): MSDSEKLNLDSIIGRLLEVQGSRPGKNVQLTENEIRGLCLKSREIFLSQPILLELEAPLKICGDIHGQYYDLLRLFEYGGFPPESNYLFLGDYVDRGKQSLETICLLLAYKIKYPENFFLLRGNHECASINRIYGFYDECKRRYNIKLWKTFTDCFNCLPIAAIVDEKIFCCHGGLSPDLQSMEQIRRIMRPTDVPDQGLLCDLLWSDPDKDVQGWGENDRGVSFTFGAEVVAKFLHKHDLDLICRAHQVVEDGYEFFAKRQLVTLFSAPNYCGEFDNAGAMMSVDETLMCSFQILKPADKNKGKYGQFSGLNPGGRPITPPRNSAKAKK
* marks the source's active call; other numbers are inactive results; x = not tested or not shown.

SMILES	HCV core dimer	NS3 helicase inh	ZTA DNA inh	EBNA-1 inhibitor	PP1 counter
Cc1csc(NC(=O)CCc2nc3ccccc3s2)n1	55.4*	0.7	-2.7	-0.8	5.7
c1ccc(COc2ccccc2CNc2nn[nH]n2)cc1	-6.8	-4.8	3.4	2.8	-2.9
N#Cc1ccc(C(=O)Nc2nnc(-c3ccccn3)o2)cc1	1.4	1.8	3.7	12.7	-0.1
COCCNCCCCOc1ccccc1-c1ccccc1	-6.5	-1.6	-16.0	-7.8	-4.5
O=C(Nc1ccc([N+](=O)[O-])cc1)Nc1ccc(OC(F)F)c(Cl)c1	-1.2	8.9	1.4	-4.5	17.5*
COc1ccc(C2c3c(-c4cc(Cl)c(C)cc4O)n[nH]c3C(=O)N2Cc2cccnc2)cc1OC (stereo not given)	5.1	-2.2	-9.6	-1.3	15.3*
CCNC(=S)NNC(=O)c1ccccn1	-4.5	15.0	-3.0	-14.8	-2.0
CCc1ccc(-n2cccc2/C=C2/C(=N)N3C(=NC2=O)SN=C3S(C)(=O)=O)cc1	48.7*	21.5	-1.2	10.1	3.4
O=C(COc1ccccc1)Nc1ccc(-c2nnc(-c3ccco3)o2)cc1	51.8*	-0.8	-1.0	-8.0	-4.9
Cc1ccc(NC(=O)c2c(C(=O)Nc3ccccc3)sc3nc(C)cc(=O)n23)cc1	2.5	-3.9	-12.2	-13.3	2.0
O=C(CSc1ccc2nnc(-c3ccc(F)cc3)n2n1)N1CCCc2ccccc21	4.2	6.5	1.1	-4.5	4.0
C[C@@H]1CC(=O)[C@H]2CC(CO)=CCC[C@@H]2[C@@]1(C)CC/C(=C/CO)CO	5.4	x	-8.3	6.1	0.5
Cc1cccc2c(C(=O)N3CCN(c4ccccn4)CC3)cc(-c3cccc(Br)c3)nc12	5.5	-8.6	6.4	-8.0	15.4*
COc1ccccc1NC(=O)c1ccc(S(=O)(=O)NCc2ccco2)cc1	0.8	-1.5	15.3	-3.4	0.3
CC(=O)c1ccc(OCC(=O)OCC(=O)NCc2ccco2)cc1	x	x	-7.5	x	-3.3
C#CCOCCOCCOCCNc1nc(N2CCN(C(=O)[C@H](CCC(=O)O)n3cc(C(N)Cc4ccc(O)cc4)nn3)CC2)nc(N2CCN(C(=O)[C@H](Cc3cc4ccccc4[nH]3)n3cc(C(N)CC(C)C)nn3)CC2)n1 (stereo not given in full)	7.5	-62.9	7.5	4.2	-2.2
COc1cc2c(cc1OC)C(c1ccccc1)NC(C)(C)C2 (stereo not given)	-9.5	16.3	-16.1	-19.5	-2.1
Cc1ccc(C(=O)Nc2ccccc2C(=O)O)cc1S(=O)(=O)Nc1ccc(Br)cc1	4.0	x	-11.9	-4.2	16.4*
O=C1N=C(N2CCc3ccccc3C2)S/C1=C\c1cccc(O)c1	3.8	-9.5	1.9	-14.3	0.7
Cc1cc(C)c2nc(-c3ccccn3)cc(C(=O)Nc3ccc(S(=O)(=O)Nc4onc(C)c4C)cc3)c2c1	59.7*	-15.1	26.4	2.2	12.7
Cc1ccc(/C(O)=C2/C(=O)C(=O)N(CCCn3ccnc3)C2c2ccccn2)cc1 (stereo not given)	x	2.7	x	x	x
CC(=O)Nc1ccc(C(=O)N/N=C/c2ccc(F)cc2)cc1	4.1	9.3	4.6	2.3	5.6
O=C(CN1CCOCC1)Nc1ccc2c(c1)CCC2	-3.9	11.3	16.9	-2.3	-5.2
COc1ccccc1N1CCN(Cc2ccc(O)c3ncccc23)CC1	0.9	-17.0	3.2	-1.7	15.4*
O=C(COC(=O)COc1ccc(Cl)cc1)Nc1ccc2c(c1)OCCO2	x	x	3.1	x	-3.2
SMILES	HCV core dimer	NS3 helicase inh	ZTA DNA inh	EBNA-1 inhibitor	PP1 counter
CCOC(=O)c1c(CN(C)C)n(C)c2c(O)c(N=NC(N)=O)c3ccc(Br)cc3c12	-2.8	-99.6	2.3	-1.4	17.2*
O=C(CSc1nnc(-c2cccnc2)n1Cc1ccco1)N1CCc2ccccc21	9.8	1.6	7.4	15.8	-1.9
COc1ccccc1NS(=O)(=O)c1cc(NC(=O)Nc2ccccc2)ccc1N1CCCCC1	17.9	18.6	-0.3	8.1	1.1
CC(=O)Nc1ccc(C(=O)/C=C/c2ccco2)cc1	3.6	20.4	15.8	0.7	-0.9
C#CCOCCOCCOCCNc1nc(N2CCN(C(=O)C([C@@H](C)CC)n3cc(C(N)COC(=O)C(F)(F)F)nn3)CC2)nc(N2CCN(C(=O)[C@H](CCCCN)n3cc(C(N)[C@H](C)CC)nn3)CC2)n1 (stereo not given in full)	-15.2	x	7.9	1.5	17.3*
FC(F)(F)c1ccc(C2[C@H]3CN(Cc4cccnc4)[C@H](c4ccccc4)C34CC2(c2ccccc2)C4)cc1 (stereo not given in full)	17.7	x	-4.7	-7.3	16.3*
O=C(Cc1coc2cc3c(cc12)CCC3)OCc1cc(=O)n2c(n1)sc1ccccc12	57.4*	12.8	8.8	-15.9	0.8
Cc1ccc(/C=C2/SC(=S)N(C3CCCCC3)C2=O)o1	68.5*	27.4	-20.4	-15.7	3.3
CC(C)(C)c1ccc(Cn2nnc3c(=O)[nH]c(C4CCCN(C(=O)c5cccs5)C4)nc32)cc1 (stereo not given)	17.4	-9.6	-10.7	6.2	15.6*
COC(=O)CSc1ncnc2c1sc1nc(-c3ccco3)c3c(c12)CC(C)(C)OC3	64.4*	20.0	-5.9	8.9	1.7
CC1CCCN(S(=O)(=O)c2ccc(C(=O)Nc3nnc(-c4ccco4)o3)cc2)C1 (stereo not given)	-9.0	30.8	-4.8	-4.1	16.9*
COc1ccc(CC(=O)Nc2cccc(-c3nnc(-c4ccccc4)o3)c2)cc1OC	x	8.1	x	x	x
Cc1ccc(S(=O)(=O)N(C)c2ccc3c(ncn3C)c2[N+](=O)[O-])cc1	-4.1	x	-22.8	3.5	1.0
O=C(NCC(c1cccs1)N1CCOCC1)c1ccccc1NS(=O)(=O)c1cc([N+](=O)[O-])ccc1Cl (stereo not given)	3.8	13.8	-12.4	-8.9	2.1
CCS(=O)(=O)c1nc(S(=O)(=O)c2ccc(C)cc2)c(NCCCN(C)C)s1	-0.6	1.9	3.0	-2.4	-0.9
O=C(Nc1nnc(C2=COCCO2)o1)c1ccc(S(=O)(=O)N2CCCC2)cc1	-18.0	0.7	-9.8	-0.2	-1.4
COc1ccc(S(=O)(=O)N2CCCCC2)cc1NC(=O)CSc1nnc(C2CC2)n1C	x	x	15.6	x	3.0
COc1ccc(Cn2c(-c3ccc(C)cc3)nc3c(c(=O)c4ccccc4n3C)c2=O)cc1	30.2	-0.8	-13.7	-6.0	9.2
COc1ccccc1CN(C(=O)CCl)C(C(=O)NC1CCCCC1)c1ccncc1 (stereo not given)	7.8	-36.0	11.9	-3.5	17.0*
NNC(=O)c1cc2c(N3CCC(Cc4ccccc4)CC3)ncnc2s1	6.4	9.8	11.5	1.4	15.9*
Cc1ccc(-c2cc(-c3ccc(C)o3)nc(N)c2C#N)cc1	60.4*	11.6	-17.1	0.0	2.3
CC(C)C(NC(=O)OCc1ccccc1)C(=O)OCC(=O)NCc1ccco1 (stereo not given)	74.7*	20.1	4.8	-3.5	-4.9
O=C(/C=C\c1ccco1)c1ccc(NC(=O)c2ccco2)cc1	56.9*	22.3	1.8	-9.2	3.0
COC/C=C/C1=CC2=CC(=O)C(C)(O)C(=O)C2=CO1 (stereo not given)	57.6*	x	12.8	-4.7	14.3
CCCCCC#CCC#CCC#CCC#CCCCC(=O)O	53.8*	3.5	19.3	6.2	11.2
C#CCOCCOCCOCCNc1nc(N2CCN(C(=O)C(Cc3ccc(O)cc3)n3cc(C(N)CC(C)C)nn3)CC2)nc(N2CCN(C(=O)C(Cc3cc4ccccc4[nH]3)n3cc(C(N)Cc4ccc(O)cc4)nn3)CC2)n1 (stereo not given)	-2.7	-63.3	0.5	2.3	16.9*
